We go through six compounds from ChEMBL document CHEMBL1157190, “Design, synthesis, and anticonvulsant activity of N-phenylamino derivatives of 3,3-dialkyl-pyrrolidine-2,5-diones and hexahydro-isoindole-1,3-diones” (Bioorg Med Chem, 2008).

Data set [1] relates to Mus musculus. As to the kind of experiment: Anticonvulsant activity in ip dosed CF1 albino mouse assessed as inhibition of maximal electroshock-induced electrical stimulus at 300 mg/kg after 0.5 hr. Type of data set: functional, organism-based. Further details: dose 300 mg/kg. The method in brief:
(§1)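 Male CF-1 mice injected intraperitoneally at 30, 100 and 300 mg/kg, suspended in 0.5% methylcellulose/water. MES or subcutaneous pentylenetetrazole challenge at 0.5 and 4 h; selected compounds also at 1 or 2 h.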
On the technique in general: Protection in the maximal electroshock model is a classic sign of anticonvulsant action.

The subject of data set [2] is Rattus norvegicus. As to the kind of experiment: Antiepileptic activity in pilocarpine-induced status prevention in Sprague-Dawley rat assessed as weight change in post first stage 3 seizure at 450 mg/kg after 24 hrs. In kind it is functional. The method in brief: (§2)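 Pilocarpine-induced status prevention in rats. Compound given ip at time zero (65 or 450 mg/kg), followed by a challenge dose of pilocarpine. Seizure severity scored on the Racine scale. Average weight change (g, ±SEM) recorded for protected and non-protected rats.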

Data set [3] is described as follows: Lipophilicity, log kw of compound by RP-HPLC. In kind it is physicochemical. The method in brief: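 RP-HPLC on a C18 end-capped column at room temperature, with UV detection at 214 nm and uracil as the unretained marker. Capacity factor k = (tr − t0)/t0, from the mean of three measurement sets. log k extrapolated to 100% water (log k = log kw − Sφ) to give log kw.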

Data set [4] relates to Mus musculus. Put plainly: Anticonvulsant activity in ip dosed CF1 albino mouse assessed as inhibition of maximal electroshock-induced electrical stimulus at 300 mg/kg after 4 hrs. In kind it is functional, organism-based. Further details: dose 300 mg/kg. The method in brief: as §1
Data set [5] concerns Mus musculus. Put plainly: Anticonvulsant activity in ip dosed CF1 albino mouse assessed as inhibition of subcutaneous pentylenetetrazole-induced electrical stimulus at 300 mg/kg after 0.5 hr. In kind it is functional, organism-based. Further details: dose 300 mg/kg. In outline: as §1
Data set [6] deals with Mus musculus. Put plainly: Anticonvulsant activity in ip dosed CF1 albino mouse assessed as inhibition of subcutaneous pentylenetetrazole-induced electrical stimulus at 300 mg/kg after 4 hrs. Type of data set: functional, organism-based. Further details: dose 300 mg/kg. In outline: as §1
The test system of data set [7] is Mus musculus. Put plainly: Neurotoxicity in ip dosed CF1 albino mouse at 300 mg/kg after 4 hrs by rotarod test. Type of data set: toxicity, organism-based. Further details: dose 300 mg/kg, route intraperitoneal. As to conditions: in vivo. The method in brief: (§3)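 CF-1 mice given 30, 100 or 300 mg/kg ip in 0.5% methylcellulose/water, examined at 0.5 and 4 h. Rotorod test: neurotoxicity is the inability to keep equilibrium on the rod for a given time. Value is the minimum dose giving motor impairment; a dash means none at 300 mg/kg.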

Data set [8] deals with Mus musculus. As to the kind of experiment: Neurotoxicity in ip dosed CF1 albino mouse after 0.5 hr by rotarod test. Type of data set: toxicity, organism-based. As to conditions: in vivo. The method in brief:
as §3

In data set [9] the test system is Rattus norvegicus. As to the kind of experiment: Anticonvulsant activity in Sprague-Dawley rat assessed as protection against seizure at 30 mg/kg, po after 1 hr by maximal electroshock test. Type of data set: functional. The method in brief: (§4)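 Male Sprague–Dawley rats; compound suspended in 0.5% methylcellulose/water and given orally at a fixed 30 mg/kg, four rats per time point. MES test run at 0.25, 0.5, 1, 2 and 4 h after dosing, with motor impairment checked in parallel. Read-out: number of rats of four protected.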

The nature of data set [10]: Neurotoxicity in po dosed Sprague-Dawley rat after 2 hrs by rotarod test. In kind it is toxicity, organism-based. As to conditions: in vivo. For orientation: Falling from the rotarod earlier than controls is read as motor impairment.
Data set [11] relates to Rattus norvegicus. Put plainly: Anticonvulsant activity in Sprague-Dawley rat assessed as protection against seizure at 30 mg/kg, po after 0.5 hr by maximal electroshock test. Type of data set: functional. In outline: as §4
Data set [12] has as its system Mus musculus. As to the kind of experiment: Anticonvulsant activity in ip dosed CF1 albino mouse assessed as inhibition of subcutaneous pentylenetetrazole-induced electrical stimulus after 0.5 hr. Type of data set: functional. In outline: as §1
Data set [13] concerns Mus musculus. As to the kind of experiment: Neurotoxicity in ip dosed CF1 albino mouse after 4 hrs by rotarod test. Type of data set: toxicity, organism-based. Particulars: in vivo. In outline: as §3
Data set [14] has as its system Rattus norvegicus. Put plainly: Anticonvulsant activity in Sprague-Dawley rat assessed as protection against seizure at 30 mg/kg, po after 4 hrs by maximal electroshock test. Type of data set: functional. The method in brief:
as §4

For data set [15], the system named is Mus musculus. Put plainly: Anticonvulsant activity in ip dosed CF1 albino mouse assessed as inhibition of maximal electroshock-induced electrical stimulus after 0.5 hr. Type of data set: functional. The method in brief:
as §1

Data set [16] has as its system Mus musculus. Put plainly: Anticonvulsant activity in ip dosed CF1 albino mouse assessed as inhibition of subcutaneous pentylenetetrazole-induced electrical stimulus after 4 hrs. In kind it is functional. In outline:
as §1

For data set [17], the system named is Mus musculus. As to the kind of experiment: Anticonvulsant activity in ip dosed CF1 albino mouse assessed as inhibition of maximal electroshock-induced electrical stimulus after 2 hrs. In kind it is functional. In outline: as §1
Data set [18] concerns Mus musculus. Put plainly: Anticonvulsant activity in ip dosed CF1 albino mouse assessed as inhibition of maximal electroshock-induced electrical stimulus after 4 hrs. In kind it is functional. The method in brief: as §1
Data set [19] concerns Rattus norvegicus. As to the kind of experiment: Anticonvulsant activity in po dosed Sprague-Dawley rat assessed as inhibition of maximal electroshock-induced electrical stimulus after 0.5 hr. Type of data set: functional. In outline:
(§5)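 Oral dosing in male Sprague–Dawley rats at the previously estimated time of peak effect. Groups of eight rats received various doses until at least three points fell between 10 and 90% MES protection or minimal neurotoxicity (rotorod). ED50 and TD50 with 95% confidence intervals from regression of the plotted data; protective index = TD50/ED50.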

The subject of data set [20] is Rattus norvegicus. Put plainly: Anticonvulsant activity in Sprague-Dawley rat assessed as protection against seizure at 30 mg/kg, po after 0.25 hr by maximal electroshock test. Type of data set: functional. In outline: as §4
Data set [21] concerns Rattus norvegicus. Put plainly: Anticonvulsant activity in Sprague-Dawley rat assessed as protection against seizure at 30 mg/kg, po after 2 hrs by maximal electroshock test. Type of data set: functional. The method in brief: as §4
A short description of data set [22]: Neurotoxicity in po dosed Sprague-Dawley rat after 0.5 hr by rotarod test. Particulars: in vivo. Type of data set: toxicity, organism-based. In outline: as §5
For data set [23], the species on record is Rattus norvegicus. Put plainly: Protective index, ratio of TD50 for Sprague-Dawley rat by rotarod test to ED50 for Sprague-Dawley rat by MES test after 0.5 hr. Type of data set: functional. In outline: as §5
The species named for data set [24] is Rattus norvegicus. As to the kind of experiment: Protective index, ratio of TD50 for rat by rotarod test to ED50 for rat by MES test. Type of data set: functional.
Data set [25] is filed under the species Rattus norvegicus. As to the kind of experiment: Anticonvulsant activity in rat assessed as inhibition of maximal electroshock-induced electrical stimulus. Type of data set: functional.
For data set [26], the system named is Rattus norvegicus. As to the kind of experiment: Antiepileptic activity in pilocarpine-induced status prevention in Sprague-Dawley rat assessed as weight change in post first stage 3 seizure at 65 mg/kg after 24 hrs. Type of data set: functional. The method in brief:
as §2

Active and inactive are the calls of the source. No cut-off for these calls is given here.

With `Cc1ccc(NN2C(=O)C3CCCCC3C2=O)cc1` (centres undefined), the outcome in the data set on Mus musculus [1], with Mus musculus [4], with Mus musculus [5] and with Mus musculus [6] was inactive. Also, the Activity in the data set with Rattus norvegicus [2] was 10.2 g; in the data set on Mus musculus [7], “Not Active”; in the data set with Mus musculus [8], 300 mg/kg. In [3], the “log K” value was 2.028.

With `O=C1NC(=O)C(c2ccccc2)(c2ccccc2)N1` [PHENYTOIN], the outcome with Rattus norvegicus [9] and with Rattus norvegicus [14] was inactive. The compound also gave a TD50 at 2 h in data set [10] of more than 500 mg/kg. The result in the data set on Rattus norvegicus [11] was Active. Moreover, the Activity was found to be 30 mg/kg in the data set on Mus musculus [12], 100 mg/kg with Mus musculus [13], 30 mg/kg in the data set with Mus musculus [15] and 100 mg/kg in the data set on Mus musculus [8].

In the case of `CCC1(CC)CC(=O)N(Nc2ccc(Cl)cc2)C1=O`, the Activity in the data set on Mus musculus [16] stood at 300 mg/kg; with Mus musculus [17] it was 100 mg/kg; in the data set with Mus musculus [12], 100 mg/kg; in the data set with Mus musculus [13], 300 mg/kg; in the data set on Mus musculus [18], 300 mg/kg; with Mus musculus [8], 300 mg/kg. Also, the result in the data set with Mus musculus [1] was inactive. Further, in [3], the “log K” value was determined as 2.314.

Consider `CC1(C)CC(=O)N(Nc2ccccc2)C1=O`, for which the Activity is 50% in the data set with Rattus norvegicus [9]; 25% in the data set on Rattus norvegicus [20]; 300 mg/kg in the data set on Mus musculus [12]; 300 mg/kg in the data set with Mus musculus [15]; “Not Active” with Mus musculus [7]; 100 mg/kg in the data set on Mus musculus [8]. The outcome with Rattus norvegicus [11], with Rattus norvegicus [21], in the data set on Mus musculus [4], in the data set on Mus musculus [6] and in the data set with Rattus norvegicus [14] was inactive. Further, the ED50 with Rattus norvegicus [19] came to 69.9 mg/kg. Moreover, in data set [3], the “log K” value came to 1.471. This compound yielded a TD50 at 0.5 h in data set [22] of 500 mg/kg. The “Ratio TD50/ED50” value in the data set listed under Rattus norvegicus [23] is on record as 7.15.

For `O=C1CC2(CCCC2)C(=O)N1Nc1ccccc1`, the “Ratio TD50/ED50” value in the data set filed under Rattus norvegicus [24] stood at 3.44. The ED50 in the data set listed under Rattus norvegicus [25] came out at 76.3 mg/kg.

As to `CC1(C)CC(=O)N(Nc2cccc(Cl)c2)C1=O`, in data set [3], the “log K” value was found to be 2.071. Moreover, the result in the data set with Mus musculus [4], with Mus musculus [5] and with Mus musculus [6] was inactive. In addition, the Activity was 100 mg/kg in the data set with Mus musculus [15], “Not Active” with Mus musculus [7], 15 g with Rattus norvegicus [26] and 300 mg/kg with Mus musculus [8].

One may read the TD50 as the dose at which the toxic effect under study appears in half of the subjects. A high value points to harm only at a large dose. As usually defined, the ED50 is the dose that gives a 50% effect, or the effect in half of the subjects.
